Results from ChEMBL document CHEMBL1125290, “Bis basic substituted diaminobenzobisthiazoles as potential antiarthritic agents” (1992).

Assays:
Assay type in all cases: functional
[1] = system: Rattus norvegicus; test: Antiinflammatory activity against carrageenan induced rat paw edema (CPE), dosed orally
Procedure, shortened: (§1)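 Male Sprague–Dawley rats (150 ± 10 g), five per group. Compound or vehicle given orally in 0.5% methylcellulose 1 h before subplantar injection of 0.1 mL 1% carrageenan in saline into the right hind paw. Paw volume measured by mercury displacement before dosing and 3 h after carrageenan; the difference is the edema volume. ANOVA with Dunnett's t test.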

[2] = species: Rattus norvegicus; test: Antiinflammatory activity in D-adjuvant induced arthritis in rat measured by the change in body weight; design: concentration or dose not given beside the values
[3] = system: Rattus norvegicus; test: Antiinflammatory activity against D-adjuvant arthritis in injected rat paw at the dose of 50 mg/kg by oral administration
[4] = system: Rattus norvegicus; test: Antiinflammatory activity against D-adjuvant arthritis in uninjected rat paw at the dose of 50 mg/kg by oral administration
Procedure, shortened: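 Rat developing adjuvant arthritis screen with oral dosing on a prophylactic protocol. Percent change in body weight versus untreated animals was recorded as a preliminary toxicity sign. Significance was assessed against controls by two-tailed Student's t test, p < 0.05.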

[5] = system: Rattus norvegicus; test: Antiinflammatory activity against D-adjuvant arthritis in injected rat paw at the dose of 100 mg/kg by oral administration
[6] = system: Rattus norvegicus; test: Antiinflammatory activity against D-adjuvant arthritis in uninjected rat paw at the dose of 100 mg/kg by oral administration
[7] = system: Rattus norvegicus; test: Antiinflammatory activity against D-adjuvant arthritis in uninjected rat paw at the dose of 10 mg/kg by oral administration
[8] = system: Rattus norvegicus; test: Antiinflammatory activity against D-adjuvant arthritis in injected rat paw at the dose of 10 mg/kg by oral administration
[9] = system: Rattus norvegicus; test: Antiinflammatory activity against D-adjuvant arthritis in uninjected rat paw at the dose of 200 mg/kg by oral administration
[10] = system: Rattus norvegicus; test: Antiinflammatory activity against D-adjuvant arthritis in injected rat paw at the dose of 200 mg/kg by oral administration
[11] = system: Rattus norvegicus; test: Antiinflammatory activity dosed orally against D-adjuvant arthritis in rat.
[12] = system: Rattus norvegicus; test: Antiinflammatory activity dosed orally against carrageenan induced rat paw edema(CPE); procedure, shortened: as §1
[13] = system: Rattus norvegicus; test: Antiinflammatory activity against D-adjuvant arthritis in injected rat paw at the dose of 25 mg/kg by oral administration
[14] = system: Rattus norvegicus; test: Antiinflammatory activity against D-adjuvant arthritis in uninjected rat paw at the dose of 25 mg/kg by oral administration

| SMILES | Inhibition [1] [%] | Activity [2] [%] | inhibition in vivo at 50 mg/kg [3] [%] | inhibition in vivo at 50 mg/kg [4] [%] | also measured |
| --- | --- | --- | --- | --- | --- |
| O=C(CNC1CCCCC1)Nc1nc2cc3nc(NC(=O)CNC4CCCCC4)sc3cc2s1 | 20 | 8 | 3 | 59 | – |
| Nc1nc2cc3nc(N)sc3cc2s1 | 60 | -20 | – | – | inhibition in vivo at 100 mg/kg [5]: 79%; inhibition in vivo at 100 mg/kg [6]: 92% |
| CCN(CC)CC(=O)Nc1nc2cc3nc(NC(=O)CN(CC)CC)sc3c(OC)c2s1 | 17 | 10 | 19 | 0 | – |
| CCN(CC)CC(=O)Nc1nc2c(Cl)c3nc(NC(=O)CN(CC)CC)sc3c(Cl)c2s1 | 19 | -33 | – | – | inhibition in vivo at 10 mg/kg [7]: 71%; inhibition in vivo at 10 mg/kg [8]: 30% |
| CCOC(=O)c1c2sc(NC(=O)CN(CC)CC)nc2c(C)c2nc(NC(=O)CN(CC)CC)sc12 | 35 | -12 | 15 | 50 | – |
| N#Cc1c2sc(N)nc2c(Cl)c2nc(N)sc12 | 7 | 3 | – | – | inhibition in vivo at 200 mg/kg [9]: 37%; inhibition in vivo at 200 mg/kg [10]: 47% |
| O=C(CN1CCN(c2ccc(F)cc2)CC1)Nc1nc2cc3nc(NC(=O)CN4CCN(c5ccc(F)cc5)CC4)sc3cc2s1 | 11 | 12 | 41 | 79 | – |
| CCNC(=O)Nc1nc2cc3nc(NC(=O)NCC)sc3cc2s1 | 6 | -1 | 0 | 15 | – |
| CCN(CC)C(=O)CNc1nc2cc3nc(NCC(=O)N(CC)CC)sc3cc2s1 | 5 | -18 | 58 | 55 | – |
| CC1CC(C)CN(CC(=O)Nc2nc3cc4nc(NC(=O)CN5CC(C)CC(C)C5)sc4cc3s2)C1 (stereo not drawn) | 15 | -3 | 29 | 11 | – |
| CCN(CC)CC(=O)Nc1nc2c(Cl)c3nc(NC(=O)CN(CC)CC)sc3c(-c3ccccc3)c2s1 | 35 | -6 | 13 | 7 | – |
| CCN(CC)CC(=O)Nc1nc2cc3nc(NC(=O)CCl)sc3cc2s1 | – | – | 38 | 0 | Body weight change [11]: -16%; Inhibition [12]: 25% |
| CCN(CC)CC(=O)Nc1nc2cc3nc(N)sc3cc2s1 | 13 | -20 | 34 | 61 | – |
| CCOC(=O)N1CCN(CC(=O)Nc2nc3cc4nc(NC(=O)CN5CCN(C(=O)OCC)CC5)sc4cc3s2)CC1.Cl.Cl | 17 | -17 | 26 | 60 | – |
| CN(CC(=O)Nc1nc2cc3nc(NC(=O)CN(C)C4CCCCC4)sc3cc2s1)C1CCCCC1.Cl.Cl | 6 | -4 | – | – | inhibition in vivo at 100 mg/kg [5]: 32%; inhibition in vivo at 100 mg/kg [6]: 27% |
| CCN(CC)CC(=O)Nc1nc2cc3nc(NC(=O)CN(CC)CC)sc3c(C)c2s1.Cl.Cl | 8 | -37 | 59 | 100 | – |
| Cl.Cl.O=C(CN1CCCCC1)Nc1nc2cc3nc(NC(=O)CN4CCCCC4)sc3cc2s1 | 0.8 | -6 | – | – | inhibition in vivo at 200 mg/kg [9]: 79%; inhibition in vivo at 200 mg/kg [10]: 56% |
| CCN(CC)CC(=O)Nc1nc2c(C(F)(F)F)c3nc(NC(=O)CN(CC)CC)sc3c(Cl)c2s1.Cl.Cl | 18 | -22 | – | – | inhibition in vivo at 25 mg/kg [13]: 57%; inhibition in vivo at 25 mg/kg [14]: 100% |
| CCN(CC)CC(=O)N(C)c1nc2cc3nc(N(C)C(=O)CN(CC)CC)sc3cc2s1.Cl.Cl | 16 | -16 | 0 | 16 | – |
| CNc1nc2cc3nc(NC)sc3cc2s1.Cl.Cl | 24 | -30 | – | – | inhibition in vivo at 25 mg/kg [13]: 71%; inhibition in vivo at 25 mg/kg [14]: 100% |
| CCNCC(=O)Nc1nc2cc3nc(NC(=O)CNCC)sc3cc2s1.Cl.Cl | 21 | -28 | – | – | inhibition in vivo at 25 mg/kg [13]: 79%; inhibition in vivo at 25 mg/kg [14]: 100% |
| O=P1(N(CCCl)CCCl)NCCCO1 (stereo not drawn) [CYCLOPHOSPHAMIDE ANHYDROUS] | – | – | – | – | inhibition in vivo at 25 mg/kg [13]: 86%; Body weight change [11]: -19%; inhibition in vivo at 25 mg/kg [14]: 100%; Inhibition [12]: 18% |
